Results taken from PubChem BioAssay AID651931 (Vanderbilt Specialized Chemistry Center, 2012).
Activity calls are given as the source filed them. How the calls were made is not given here.

Target: Muscarinic acetylcholine receptor M3 (Rattus norvegicus) (UniProt P08483)
Experiment: rat M3 positive allosteric modulation check – CHO cells, calcium flux, selectivity assay for M5 PAM discovery project (AID 651931)
How it was run: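 Assay system: CHO-K1 cells stably expressing M3 muscarinic receptor, Fluo-4 loaded. Doses: test compound in 0.3% DMSO final. Incubation: dye load 45-60 min, 1.5 min compound, 50 s ACh. Detection: Fluo-4 fluorescence calcium mobilization measurement. Measure: baseline-normalized signal amplitude as % of maximal acetylcholine response.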

Sequence of Muscarinic acetylcholine receptor M3 (Rattus norvegicus) (P08483 whole entry, looked up): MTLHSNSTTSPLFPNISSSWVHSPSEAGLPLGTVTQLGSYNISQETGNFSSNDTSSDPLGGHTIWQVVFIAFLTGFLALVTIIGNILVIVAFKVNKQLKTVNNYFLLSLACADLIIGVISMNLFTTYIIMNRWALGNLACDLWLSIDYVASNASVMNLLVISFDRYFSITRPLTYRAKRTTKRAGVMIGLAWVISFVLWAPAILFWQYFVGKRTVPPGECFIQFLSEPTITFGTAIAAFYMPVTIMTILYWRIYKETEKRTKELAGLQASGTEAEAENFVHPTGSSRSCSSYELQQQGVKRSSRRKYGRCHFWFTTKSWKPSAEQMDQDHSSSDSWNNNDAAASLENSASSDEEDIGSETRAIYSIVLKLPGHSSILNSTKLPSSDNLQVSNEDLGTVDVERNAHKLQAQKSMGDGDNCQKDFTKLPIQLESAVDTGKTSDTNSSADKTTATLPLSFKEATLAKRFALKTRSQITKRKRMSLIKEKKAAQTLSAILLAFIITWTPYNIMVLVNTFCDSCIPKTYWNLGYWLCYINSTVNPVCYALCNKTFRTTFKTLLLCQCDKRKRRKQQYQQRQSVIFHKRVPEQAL

O=C1C(=O)N(CCOc2ccccc2)c2ccc(OC(F)(F)F)cc21 was tested, and the outcome was “inactive”.
